Test results taken from paper PMC3868989 (Pharmaceutical research, 2012).
pIC50: −log10 of the molar value. Converted amounts (≈) assume the structure as drawn.

How the values were obtained:
[1] = Phase solubility analysis; format: physicochemical; details: in presence of β-cyclodextrin 0-20 mM, water, 30 ± 2°C, 72 h
[2] = test system: prostate cancer cells PC3; experiment: MTT cell growth assay, PC3; format: cell-based; details: 72 h treatment
How it was run: (§1)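 Cells grown at 37°C under humidified 5% CO2. BxPC-3 and MDA-MB-231 were in DMEM with 10% FBS, and PC3 was in RPMI with 10% FBS. Lines were STR-authenticated. Cells were seeded in 96-well plates and dosed 24 h after seeding. After 72 h, MTT 0.5 mg/ml was added for 2 h at 37°C. Medium was replaced with DMSO for 30 min at room temperature before reading absorbance. Eight replicate wells per treatment; each experiment run at least three times.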

[3] = test system: breast cancer cells MDA-MB-231; experiment: MTT cell growth assay, MDA-MB-231; format: cell-based; details: MDA-MB-231 cells, 72 h treatment
How it was run: as §1

[4] = Water solubility study of CDF and CDF-β-cyclodextrin complexes; format: physicochemical; details: distilled water, ambient temperature, shaken 2 h, UV 365 nm
How it was run: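 The complex was made by kneading the components at 2:1 molar ratio in alcohol/water for 1 h. It was dried at 45°C for 24 h, powdered and sieved (#80). Excess test compound or complex was dispersed in 25 ml distilled water and shaken 2 h at ambient temperature to equilibrium. Solutions were passed through a 0.22-μm filter and diluted with methanol. Absorbance was read at 365 nm.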

[5] = Pharmacokinetics and tissue distribution; format: in vivo; details: mice, single i.v. dose CDF 5.0 mg/mice, at 2 h
How it was run: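 Female ICR-SCID mice, 8–10 weeks old, were starved overnight. Each received a single i.v. dose: test compound 5.0 mg/mouse, or its β-cyclodextrin 1:2 complex at 12.5 mg/mouse (5.0 mg equivalent). Vehicle was 1:1 ethanol/polysorbate 80 diluted tenfold with 5% glucose. About 200 μL blood was taken by cardiac puncture for serum. Pancreas was PBS-washed, blotted and weighed. Samples were stored at −80°C and quantified by validated LC-MS/MS.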

[6] = pancreas of mice; cited from earlier work
[7] = test system: pancreatic cancer cells BxPC-3; experiment: MTT cell growth assay, BxPC-3; format: cell-based; details: BxPC-3 cells, 72 h treatment
How it was run: as §1

COc1cc(/C=C/C(=O)C(=Cc2ccc(F)c(F)c2)C(=O)/C=C/c2ccc(O)c(OC)c2)ccc1O [CDF, 3,4-difluorobenzo curcumin]
phase solubility diagram type [1]: AN type
pIC50 [2]: 6.59
pIC50 [3]: 6.49
water solubility [4]: 14 µg/mL (≈ 28.4 µM)
concentration in pancreas [5]: ~ 300 ng/g
concentration in serum [5]: ~ 6 ng/ml
levels in pancreas relative to curcumin [6]: 10 times
pIC50 [7]: 6.46
